Most compounds without a hit are left out; they make up all but 27% or so of the library.
CYP2C9 inhib – blockers of cytochrome P450 2C9 activity – biochemical, luminescence, ADME assay, primary screen; P11712; CYP2C9 Supersomes, luciferin-H conversion; inhibition, % at 5 µM; 96,000 compounds, 20% hits; AID 777, 2007;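 active means blocking of liver enzyme CYP2C9 beyond about 50% at 5 µM, limit read from the data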
HIV Rev-RRE inh – HIV-1 Rev-RRE binding inhibitors, primary screen, biochemical, FRET, protein-RNA interaction | inhibition, % at 8 µM | AID 704, 2007 | Rev peptide-RRE RNA binding | 97,000 compounds, 0.79% hits;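 active means inhibition above the screen-wide mean plus 3 SD, cut at about 35% in these data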;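 further: 0% = median DMSO wells and 100% = median Neomycin B control wells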
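Assay system: labelled RRE RNA duplex and labelled Rev peptide / Medium: HEPES pH 7.5 salt buffer with EDTA / Reagent: labelled Rev peptide / Schedule: 5 + 15 min at 25 °C / Signal: FRET, excitation 480 nm, emission 540 nm donor and 671 nm acceptor / Benchmarks: DMSO and neomycin B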
CYP2C19 inh – blockers of cytochrome P450 2C19 activity – biochemical, luminescence, ADME assay, primary screen; P33261; CYP2C19 Supersomes, luciferin-H EGE luminescence, 30 min; inhibition, % at 5 µM; 96,000 compounds, 21% hits;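 active means CYP2C19 inhibition above a set limit at 5 µM in the primary screen, cut at about 50% in these data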;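 further: plate controls were negative control wells for no effect and 2.5 mM tranylcypromine positive control for full effect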
Target sequence (P33261 whole entry, looked up): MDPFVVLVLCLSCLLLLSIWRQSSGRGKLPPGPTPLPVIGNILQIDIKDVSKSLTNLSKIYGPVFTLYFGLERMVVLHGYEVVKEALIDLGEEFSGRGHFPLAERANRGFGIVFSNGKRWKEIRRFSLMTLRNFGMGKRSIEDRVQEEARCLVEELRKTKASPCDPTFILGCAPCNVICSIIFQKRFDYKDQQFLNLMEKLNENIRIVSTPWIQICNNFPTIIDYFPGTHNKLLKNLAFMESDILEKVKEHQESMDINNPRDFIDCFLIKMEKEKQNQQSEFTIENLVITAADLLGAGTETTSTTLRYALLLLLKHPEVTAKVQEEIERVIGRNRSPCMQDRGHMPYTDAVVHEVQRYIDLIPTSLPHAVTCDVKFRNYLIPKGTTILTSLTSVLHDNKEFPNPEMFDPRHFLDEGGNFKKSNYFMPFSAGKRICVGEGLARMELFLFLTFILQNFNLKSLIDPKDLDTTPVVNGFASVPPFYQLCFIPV
CYP2C9 activ – human CYP2C9 activators, primary screen, biochemical, luminescence; Cytochrome P450 2C9 (Homo sapiens), P11712; recombinant CYP2C9, luciferin-H conversion; active compounds read high; factor 1 = untreated enzyme, 0 = blocked; activation factor at 5 µM; 96,000 compounds, 1.4% hits; AID 1024, 2008;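 active means activation factor of 2 or more for CYP2C9 at a 5 µM dose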;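 further: 0 = sulfaphenazole-blocked wells and 1 = vehicle-only wells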
CYP2C19 activ – human CYP2C19 activators, primary screen, biochemical, luminescence | Cytochrome P450 2C19 (Homo sapiens), P33261 | recombinant CYP2C19, luciferin-H EGE luminescence; active compounds read high; 0 = fully inhibited enzyme, 1 = untreated enzyme | activation factor at 5 µM | 96,000 tested, under 10 active;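 active means activation factor of at least 2 at 5 µM in the primary screen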;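 further: 0 = wells with 2.5 mM tranylcypromine and 1 = vehicle-only wells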
Cav32 inh – Cav3.2 calcium influx blockers – cell-based, Fluo-4 calcium fluorescence, FDSS, MLSMR library, primary screen. Voltage-dependent T-type calcium channel subunit alpha-1H (Homo sapiens), O95180. Cav3.2-expressing cells; active compounds read low. B-score at 10 µM. 100,000 compounds, 4% hits. AID 449739, 2010;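 active means single-dose well whose peak fluorescence ratio is a statistical outlier from its plate by either plate-standardised score or position-corrected B-score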
* hit, by the source's call; . = no result shown.

SMILES	CYP2C9 inhib	HIV Rev-RRE inh	CYP2C19 inh	CYP2C9 activ	CYP2C19 activ	Cav32 inh
COc1ccc2cnn(-c3ccc(C)cc3)c(=O)c2c1OC	65*	7	28	0.4	0.7	1.2
COc1ccc(C2Nc3ccccc3C(=O)N2Cc2ccco2)cc1CN1C(=O)c2ccccc2C1=O (configuration not stated)	85*	8	74*	0.2	0.3	-0.038
COc1ccc(N2C(=O)CSC23C(=O)Nc2ccccc23)cc1OC (configuration not stated)	21	9	25	0.8	0.8	-0.93
C/C(=C\C(=O)c1ccncc1)Nc1ccccc1O	28	3	97*	0.7	0	-5.7*
COCc1nnc(NS(=O)(=O)c2ccc(Br)cc2)s1	57*	7	-13	0.4	1.1	0.62
Cn1cccc1Cc1nnc(SCC(=O)Nc2cccc(Cl)c2)n1-c1ccc(F)cc1	30	.	-4	0.7	1	-10*
Cc1ccc(-c2nn(CC(=O)O)c(=O)c3ccccc23)cc1	.	4	.	.	.	-0.039
CC(=O)N1CCc2cc(S(=O)(=O)NC3CCCc4ccccc43)ccc21 (configuration not stated)	.	11	.	.	.	-0.024
O=C(NCC1COc2ccccc2O1)c1cc2ccccc2o1 (configuration not stated)	.	2	.	.	.	-1.8
CC1CCN(S(=O)(=O)c2ccc(C(=O)Nc3sccc3C(N)=O)cc2)CC1	59*	6	52*	0.4	0.5	0.1
O=C(Nc1cccc(Cl)c1)N1CCN(c2ncccn2)CC1	56*	5	89*	0.4	0.1	-2.8
COc1cc(N2C(=O)c3ccccc3C2=O)c(Cl)cc1C(=O)OCC(=O)NCc1ccco1	49	2	14	0.5	0.9	0.71
Cc1cc(C)n2c(SCC(=O)Nc3cc(C)on3)nnc2n1	.	4	.	.	.	-0.77
CC(C)NC(=O)c1ccccc1-c1ccccc1	-27	6	-7	1.3	1.1	-0.36
CCO/C(C)=N/n1c2nc3ccccc3nc2c2c(=O)n(C3CCCC3)c(C)nc21	38	11	9	0.6	0.9	0.11
O=C(NCCc1c[nH]c2ccccc12)c1cc2sccc2n1Cc1ccccc1	82*	2	65*	0.2	0.4	-5*
COc1ccccc1NC(=O)CCN1CCN(Cc2ccccc2)CC1	57*	7	24	0.4	0.8	1.4
CC(C)(C)NC(=O)C(=O)NNC(=O)c1ccccc1	15	3	-6	0.8	1.1	.
CC(=O)c1c(NCCc2ccccc2)cc(C)oc1=O	33	1	57*	0.7	0.4	-0.2
Cc1ccc(-n2ncc3c(NCC4CCCO4)ncnc32)c(C)c1 (configuration not stated)	-2	4	4	1	1	1.5
CCOC(=O)c1sc(=S)sc1SCc1cccc(C(F)(F)F)c1	97*	12	53*	0	0.5	-1.7
CCOC(=O)Cc1csc(-n2sc3ccccc3c2=O)n1	18	4	1	0.8	1	-0.2
Cc1cccc(N2CCN(C(=O)C(Cc3ccccc3)n3cccc3)CC2)c1C (configuration not stated)	-14	-6	28	1.1	0.7	-4.7*
COc1cccc(C2c3c(-c4cc(Cl)c(C)cc4O)n[nH]c3C(=O)N2Cc2cccnc2)c1 (configuration not stated)	72*	-1	43	0.3	0.6	1.1
Cc1cc(C)nc(NC(=O)CSc2nnnn2-c2ccccc2)n1	-45	1	52*	1.5	0.5	0.62
